According to ChEMBL document CHEMBL1275345, “Pyrazolo[1',5':1,6]pyrimido[4,5-d]pyridazin-4(3H)-ones as selective human A(1) adenosine receptor ligands” (Bioorg Med Chem, 2010):
The source made the active and inactive calls. No cut-off for these calls is given here.

Columns and labels:
[1] = molecular target: T1, Adenosine receptor A3 (Homo sapiens) (UniProt P0DMS8); test: Displacement of [3H]NECA from human adenosine A3 receptor expressed in HeLa cells at 10 uM after 180 mins; format: cell-based
T1 sequence (whole entry): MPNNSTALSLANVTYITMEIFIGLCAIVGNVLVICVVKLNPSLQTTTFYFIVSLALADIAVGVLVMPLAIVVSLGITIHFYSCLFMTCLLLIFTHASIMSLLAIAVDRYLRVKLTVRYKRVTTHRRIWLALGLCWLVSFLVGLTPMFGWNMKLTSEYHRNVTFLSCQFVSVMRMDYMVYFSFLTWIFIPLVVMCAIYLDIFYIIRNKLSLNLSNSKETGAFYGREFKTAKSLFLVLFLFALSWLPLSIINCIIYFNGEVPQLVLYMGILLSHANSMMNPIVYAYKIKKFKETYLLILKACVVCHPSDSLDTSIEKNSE
Outline: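 HeLa cells expressing human A3 receptor, with displacement of [3H]NECA. Incubated at 25 °C for 180 min, then filtered and counted by beta scintillation. Ki (nM) or percentage inhibition at the single test concentration. Means of four assays, each in triplicate.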

[2] = molecular target: T2, Adenosine receptor A2b (Homo sapiens) (UniProt P29275); test: Displacement of [3H]DPCPX from human adenosine A2b receptor expressed in HEK293 cells at 10 uM after 30 mins; format: cell-based
T2 sequence (whole entry): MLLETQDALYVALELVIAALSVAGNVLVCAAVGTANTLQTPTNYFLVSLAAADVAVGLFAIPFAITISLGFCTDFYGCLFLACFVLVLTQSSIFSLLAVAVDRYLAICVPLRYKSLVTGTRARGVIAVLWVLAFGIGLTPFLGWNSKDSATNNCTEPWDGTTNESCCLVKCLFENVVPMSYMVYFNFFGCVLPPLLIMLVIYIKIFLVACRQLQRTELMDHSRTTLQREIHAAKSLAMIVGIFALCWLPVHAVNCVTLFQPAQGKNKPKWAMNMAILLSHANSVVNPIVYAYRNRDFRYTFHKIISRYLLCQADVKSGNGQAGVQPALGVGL
Outline: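 Human A2B receptor expressed in HEK-293 cells, with displacement of [3H]DPCPX. Incubated at 25 °C for 30 min, then filtered and counted by beta scintillation. Reported as Ki (nM) or percentage inhibition at the single test concentration. Means of four independent assays, each run in triplicate.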

[3] = molecular target: T3, Adenosine receptor A1 (Homo sapiens) (UniProt P30542); test: Displacement of [3H]DPCPX from human adenosine A1 receptor expressed in CHO-A1 cells at 10 uM after 60 mins; format: cell-based
T3 sequence (whole entry): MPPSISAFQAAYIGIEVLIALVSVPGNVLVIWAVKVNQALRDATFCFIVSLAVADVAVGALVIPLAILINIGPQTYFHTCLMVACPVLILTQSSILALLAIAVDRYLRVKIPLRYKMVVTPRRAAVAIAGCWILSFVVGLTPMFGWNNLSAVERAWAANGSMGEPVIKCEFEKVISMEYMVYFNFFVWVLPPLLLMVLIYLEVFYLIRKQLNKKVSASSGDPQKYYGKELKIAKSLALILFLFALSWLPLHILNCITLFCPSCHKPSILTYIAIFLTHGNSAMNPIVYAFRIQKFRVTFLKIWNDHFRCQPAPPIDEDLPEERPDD
Outline: (§1)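 Competition binding on membranes from CHO cells expressing human A1 receptor, labelled with 2 nM [3H]DPCPX. Non-specific binding defined with (R)-PIA. Incubation at 25 °C for 60 min, then filtration and beta scintillation counting. Result given as Ki (nM) or % inhibition at the single test concentration. Means of four separate assays, each in triplicate.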

Adenosine receptor A2a [4] = molecular target: T4, Adenosine receptor A2a (Homo sapiens, UniProt P29274); test: Displacement of [3H]ZM241385 from human adenosine A2a receptor expressed in HeLa cells at 10 uM after 30 mins; format: cell-based
T4 sequence (P29274 whole entry): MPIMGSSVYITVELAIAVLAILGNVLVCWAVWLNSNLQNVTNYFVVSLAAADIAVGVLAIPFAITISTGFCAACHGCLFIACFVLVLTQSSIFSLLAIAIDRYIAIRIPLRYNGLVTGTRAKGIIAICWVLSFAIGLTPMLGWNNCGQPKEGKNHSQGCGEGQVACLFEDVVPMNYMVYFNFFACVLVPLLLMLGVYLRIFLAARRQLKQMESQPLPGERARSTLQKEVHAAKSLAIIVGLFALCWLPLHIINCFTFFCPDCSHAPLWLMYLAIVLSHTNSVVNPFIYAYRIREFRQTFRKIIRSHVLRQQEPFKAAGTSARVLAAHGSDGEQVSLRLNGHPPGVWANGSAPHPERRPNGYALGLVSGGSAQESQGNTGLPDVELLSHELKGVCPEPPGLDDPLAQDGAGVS
Outline: (§2)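 [3H]ZM241385 specific binding in HeLa cells expressing human A2A receptor. Incubation at 25 °C for 30 min, followed by filtration and beta scintillation counting. Output is Ki (nM) or % inhibition at the single test concentration. Values are means of four separate assays, each performed in triplicate.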

Adenosine receptor A1 = molecular target: T5, Adenosine receptor A1 (Homo sapiens, UniProt P30542); test: Displacement of [3H]DPCPX from human adenosine A1 receptor expressed in CHO-A1 cells after 60 mins; format: cell-based; outline: as §1
T5 sequence (P30542 whole entry): T3 sequence (whole entry)

Homo sapiens = species on record: Homo sapiens; test: Selectivity ratio of Ki for human adenosine A2a receptor to Ki for human A1 receptor
Adenosine receptor A2a [5] = molecular target: T4, Adenosine receptor A2a; test: Displacement of [3H]ZM241385 from human adenosine A2a receptor expressed in HeLa cells after 30 mins; format: cell-based; outline: as §2
[6] = molecular target: cGMP-specific 3',5'-cyclic phosphodiesterase (Homo sapiens) (UniProt O76074); test: Inhibition of human platelets PDE5 at 2 uM
Outline: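 PDE5 came from human platelet lysate (10⁹ platelets): the supernatant was fractionated on a Mono-Q ion-exchange column. Activity was measured with a two-step cyclic nucleotide phosphodiesterase procedure. Compounds were tested at a single concentration and the result given as % inhibition.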

Row | inhibition [1] | inhibition [2] | inhibition [3] | inhibition (Adenosine receptor A2a [4]) | Ki (Adenosine receptor A1) | Ratio Ki (Homo sapiens) | Ki (Adenosine receptor A2a [5]) | inhibition [6] | Compound
1 | < 50% | < 50% | < 50% | < 50% | – | – | – | – | Cc1nn(Cc2ccccc2)c(=O)c2ncn3nccc3c12
2 | inactive | inactive | – | inactive | 92.7 nM | – | – | – | O=c1c2ncn3nc(-c4ccccc4)cc3c2c(-c2cccc(F)c2)nn1Cc1ccccc1
3 | < 50% | < 50% | – | < 50% | 2380 nM | – | – | – | CCc1nc2c(=O)n(C(C)c3ccccc3)nc(C)c2c2cc(-c3ccccc3)nn12 (stereo unspecified)
4 | inactive | inactive | – | – | 10.2 nM | 7 | 67.9 nM | – | O=c1c2ncn3nc(-c4ccccc4)cc3c2c(-c2ccncc2)nn1Cc1ccccc1
5 | inactive | inactive | – | inactive | 252 nM | – | – | – | O=c1c2ncn3nc(-c4ccccc4)cc3c2c(-c2ccc(F)cc2)nn1Cc1ccccc1
6 | inactive | inactive | < 50% | < 50% | – | – | – | – | Cc1nc2c(SCc3ccccc3)nnc(-c3ccncc3)c2c2cc(-c3ccccc3)nn12
7 | inactive | inactive | – | inactive | 563 nM | – | – | – | CCCc1nc2c(=O)n(Cc3ccccc3)nc(-c3ccccc3)c2c2cc(-c3ccccc3)nn12
8 | inactive | inactive | < 50% | inactive | – | – | – | – | CCc1nc2c(=O)n(Cc3ccccc3)nc(-c3cccc(F)c3)c2c2cc(-c3ccccc3)nn12
9 | inactive | inactive | < 50% | inactive | – | – | – | – | CCc1nc2c(=O)n(Cc3ccccc3)nc(-c3ccc(F)cc3)c2c2cc(-c3ccccc3)nn12
10 | < 50% | < 50% | – | – | 1620 nM | – | 3150 nM | – | Cc1nc2c(=O)n(Cc3ccccc3)nc(Cl)c2c2cc(-c3ccccc3)nn12
11 | inactive | inactive | < 50% | inactive | – | – | – | – | CCc1nc2c(=O)n(Cc3ccccc3)nc(-c3cccc(F)c3)c2c2cc(-c3ccsc3)nn12
12 | inactive | inactive | < 50% | inactive | – | – | – | – | Fc1ccc(-c2nnc(Cl)c3ncn4nc(-c5ccccc5)cc4c23)cc1
13 | < 50% | < 50% | – | < 50% | 3250 nM | – | – | – | Cc1nn(Cc2ccccc2)c(=O)c2nc(C)n3nc(-c4ccccc4)cc3c12
14 | inactive | inactive | – | inactive | 123 nM | – | – | – | O=c1c2ncn3nc(-c4ccsc4)cc3c2c(-c2ccc(F)cc2)nn1Cc1ccccc1
15 | < 50% | < 50% | – | < 50% | 475 nM | – | – | – | Cc1nn(C(C)c2ccccc2)c(=O)c2ncn3nc(-c4ccccc4)cc3c12 (stereo unspecified)
16 | inactive | inactive | < 50% | inactive | – | – | – | – | CC(C)c1nc2c(=O)n(Cc3ccccc3)nc(-c3ccccc3)c2c2cc(-c3ccccc3)nn12
17 | < 50% | < 50% | < 50% | < 50% | – | – | – | – | Cc1nn(Cc2ccccc2)c(=O)c2nnn3nc(-c4ccccc4)cc3c12

Row | inhibition [1] | inhibition [2] | inhibition [3] | inhibition (Adenosine receptor A2a [4]) | Ki (Adenosine receptor A1) | Ratio Ki (Homo sapiens) | Ki (Adenosine receptor A2a [5]) | inhibition [6] | Compound
18 | inactive | inactive | – | – | 192 nM | – | 5190 nM | – | CC(C)c1nc2c(=O)n(Cc3ccccc3)nc(-c3ccncc3)c2c2cc(-c3ccccc3)nn12
19 | inactive | inactive | – | – | 43.6 nM | – | 501 nM | 5.7% | Cc1nc2c(=O)n(Cc3ccccc3)nc(-c3ccncc3)c2c2cc(-c3ccccc3)nn12
20 | inactive | inactive | – | inactive | 2440 nM | – | – | – | CCc1nc2c(=O)n(Cc3ccccc3)nc(-c3ccccc3)c2c2cc(-c3ccccc3)nn12
21 | inactive | inactive | < 50% | inactive | – | – | – | – | Cc1nc2c(=O)n(Cc3ccccc3)nc(-c3ccc(F)cc3)c2c2cc(-c3ccccc3)nn12
22 | inactive | inactive | – | < 50% | 180 nM | – | – | 32.8% | CCc1nc2c(=O)n(Cc3ccccc3)nc(-c3cccnc3)c2c2cc(-c3ccccc3)nn12
23 | inactive | inactive | – | – | 71.8 nM | – | 2490 nM | – | CCc1nc2c(=O)n(Cc3ccccc3)nc(-c3ccncc3)c2c2cc(-c3ccccc3)nn12
24 | inactive | inactive | – | – | 28.3 nM | – | 772 nM | – | CCCc1nc2c(=O)n(Cc3ccccc3)nc(-c3ccncc3)c2c2cc(-c3ccccc3)nn12
25 | inactive | inactive | < 50% | inactive | – | – | – | – | O=c1c2nc(C(F)(F)F)n3nc(-c4ccccc4)cc3c2c(-c2ccc(F)cc2)nn1Cc1ccccc1
26 | inactive | inactive | – | inactive | 189 nM | – | – | – | O=c1c2ncn3nc(-c4ccsc4)cc3c2c(-c2cccc(F)c2)nn1Cc1ccccc1
27 | inactive | inactive | < 50% | inactive | – | – | – | – | Cc1nc2c(=O)n(Cc3ccccc3)nc(-c3cccc(F)c3)c2c2cc(-c3ccsc3)nn12
28 | inactive | inactive | – | – | 267 nM | – | 572 nM | – | Cc1nc2c(=S)n(Cc3ccccc3)nc(-c3ccncc3)c2c2cc(-c3ccccc3)nn12
29 | < 50% | < 50% | < 50% | < 50% | – | – | – | – | Cc1nn(Cc2ccccc2)c(=O)c2nc(C)n3nccc3c12
30 | inactive | inactive | – | inactive | 3240 nM | – | – | – | Cc1nc2c(=O)n(Cc3ccccc3)nc(-c3cccc(F)c3)c2c2cc(-c3ccccc3)nn12
31 | inactive | inactive | – | – | 47.4 nM | – | 2110 nM | 29.7% | Cc1nc2c(=O)n(Cc3ccccc3)nc(-c3cccnc3)c2c2cc(-c3ccccc3)nn12
32 | inactive | inactive | – | inactive | 1430 nM | – | – | – | O=c1c2ncn3nc(-c4ccccc4)cc3c2c(-c2ccccc2)nn1Cc1ccccc1
33 | inactive | inactive | – | inactive | 1590 nM | – | – | – | Cc1nc2c(=O)n(Cc3ccccc3)nc(-c3ccccc3)c2c2cc(-c3ccccc3)nn12
34 | inactive | inactive | – | – | 11.4 nM | 71 | 805 nM | – | O=c1c2ncn3nc(-c4ccccc4)cc3c2c(-c2cccnc2)nn1Cc1ccccc1
